Experimental findings from ChEMBL document CHEMBL2407083, “Design and synthesis of novel 4-(4-oxo-2-arylthiazolidin-3-yl)benzenesulfonamides as selective inhibitors of carbonic anhydrase IX over I and II with potential anticancer activity” (Eur J Med Chem, 2013) are described below.

In data set [1] the test system is COLO 205. Briefly: Cytotoxicity against human COLO205 cells after 48 hrs by MTT assay. The following applies: COLO 205, 48 h.
The next data set has as its target Carbonic anhydrase 9 (Homo sapiens, UniProt Q16790). Briefly: Inhibition of carbonic anhydrase 9 (unknown origin) preincubated for 15 mins by stopped flow CO2 hydration assay.
The subject of a further data set is MDA-MB-231. Description: Cytotoxicity against human MDA-MB-231 cells after 48 hrs by MTT assay. The following applies: MDA-MB-231, 48 h.
The next data set deals with DU-145. Description: Cytotoxicity against human DU145 cells after 48 hrs by MTT assay. The following applies: DU-145, 48 h.
Data set [2] relates to COLO 205. Briefly: Induction of apoptosis in human COLO205 cells assessed as nuclear condensation at IC50 after 48 hrs using Hoechst 33258 staining by fluorescence microscopic analysis. The data set is classed as functional, cell-based. The essentials: (§1)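 COLO-205 cells plated at 10⁵ cells/ml and grown to 70-80% confluency, then treated for 48 h. Fixed in 4% formaldehyde for 30 min at RT and stained with Hoechst 33258 for 15 min at RT. After three PBS washes, examined by inverted fluorescence microscopy (ex 340-380 nm, em 465 nm) against untreated control cells.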

For data set [3], the system named is COLO 205. Description: Induction of apoptosis in human COLO205 cells assessed as chromatin condensation at IC50 after 48 hrs using acridine orange and ethidium bromide staining by fluorescence microscopic analysis. The data set is classed as functional, cell-based. The essentials:
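COLO-205 cells seeded at 10⁵ cells/ml, grown 24 h, then treated for 48 h. Cells collected by trypsinization, centrifuged at 129 g for 5 min, and washed with PBS. Stained with a 1:1 acridine orange/ethidium bromide mix and examined by fluorescence microscopy against control cells.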

Data set [4] relates to Mus musculus. Description: Toxicity in Swiss albino mouse DLA-induced solid tumor model assessed as increase in body weight at 50 mg/kg, po administered on days 3rd, 5th, 7th, 10th, 12th, and 14th of tumor inoculation measured on day 30 (reference value: 13.79%). Type of data set: organism-based. More on the design: dose 50 mg/kg, route oral. The following applies: in vivo.

Data set [5] has as its system COLO 205. Briefly: Induction of apoptosis in human COLO205 cells assessed as DNA fragmentation at IC50 after 48 hrs using Hoechst 33258 staining by fluorescence microscopic analysis. The data set is classed as functional, cell-based. An outline of the steps:
as §1

In data set [6] the test system is Mus musculus. Description: Antitumor activity in Swiss albino mouse DLA-induced solid tumor model assessed as reduction in tumor volume at 50 mg/kg, po administered on days 3rd, 5th, 7th, 10th, 12th, and 14th of tumor inoculation measured on day 30. On the set-up: scale not given: the % may be the effect or the level left. The data set is classed as functional. The essentials: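 Male Swiss albino mice (6-8 weeks, 29 ± 2 g) received DLA cells, 1 × 10⁶/mouse, subcutaneously into the right hind limb. Dosing by mouth in 0.25% CMC suspension. A vernier caliper gave tumor diameter every third day from day 3, and V = 4/3πr₁²×r₂. Percent inhibition is against vehicle control on day 30. Six mice per group.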

Converted amounts (≈) assume the structure as drawn. The source made the active and inactive calls. The calls are words filed in the database; no cut-off is given here.

For the compound `NS(=O)(=O)c1ccc(N2C(=O)CSC2c2ccccc2)cc1` (stereo not given), the 50% inhibitory concentration (IC50) worked out at 30.6 µg/mL (≈ 91.5 µM) in the data set with COLO 205 [1], 23.9 µg/mL (≈ 71.4 µM) in the data set on MDA-MB-231 and 39.2 µg/mL (≈ 117 µM) in the data set with DU-145. On Carbonic anhydrase 9, the Ki was found to be 0.0212 µM.
Taken in the same sequence, the figures for `NS(=O)(=O)c1ccc(N2C(=O)CSC2c2ccc(F)cc2)cc1` (stereo not given) were 31.4 µg/mL (≈ 89 µM), 22.7 µg/mL (≈ 64.4 µM), 37.1 µg/mL (≈ 105 µM) and 0.0374 µM.
Taken in the same sequence, the figures for `NS(=O)(=O)c1ccc(N2C(=O)CSC2c2ccccc2F)cc1` (stereo not given) were 34.7 µg/mL (≈ 98.4 µM), 25.9 µg/mL (≈ 73.4 µM), 38.6 µg/mL (≈ 110 µM) and 0.0444 µM.
`NS(=O)(=O)c1ccc(N2C(=O)CSC2c2ccc(Cl)cc2)cc1` (stereo not given): the IC50 with COLO 205 [1] amounted to 15.4 µg/mL (≈ 41.7 µM); with MDA-MB-231 it was 7.16 µg/mL (≈ 19.4 µM); in the data set on DU-145 it was 29.3 µg/mL (≈ 79.4 µM). At Carbonic anhydrase 9, this compound returned a Ki of 0.0047 µM.
Consider `NS(=O)(=O)c1ccc(N2C(=O)CSC2c2cccc(F)c2)cc1` (stereo not given), for which the IC50 with COLO 205 [1] amounted to 29.8 µg/mL (≈ 84.7 µM); in the data set on MDA-MB-231, 21.4 µg/mL (≈ 60.6 µM); with DU-145, 39.1 µg/mL (≈ 111 µM). The inhibition constant (Ki) at Carbonic anhydrase 9 amounted to 0.0531 µM.
Regarding `NS(=O)(=O)c1ccc(N2C(=O)CSC2c2cccc(Cl)c2)cc1` (stereo not given), the result in the data set with COLO 205 [2], in the data set with COLO 205 [3] and in the data set with COLO 205 [5] was Active. Also, the IC50 in the data set with COLO 205 [1] is 5.03 µg/mL (≈ 13.6 µM); with MDA-MB-231 it was 5.81 µg/mL (≈ 15.8 µM); in the data set on DU-145 it was 23.9 µg/mL (≈ 64.9 µM). In addition, the inhibitory constant (Ki) at Carbonic anhydrase 9 is 0.0022 µM. Moreover, the Activity with Mus musculus [4] was determined as 4.09%; in the data set on Mus musculus [6], 64.83%.
On to `NS(=O)(=O)c1ccc(N2C(=O)CSC2c2ccccc2Br)cc1` (stereo not given), for which the IC50 with COLO 205 [1] was 27.5 µg/mL (≈ 66.5 µM); with MDA-MB-231, 20.6 µg/mL (≈ 49.9 µM); in the data set on DU-145, 35 µg/mL (≈ 84.7 µM). Moreover, on Carbonic anhydrase 9, the affinity corresponds to a Ki of 0.0092 µM.
Taken in the same sequence, the figures for `NS(=O)(=O)c1ccc(N2C(=O)CSC2c2ccc(Br)cc2)cc1` (stereo not given) were 23.1 µg/mL (≈ 55.8 µM), 17.5 µg/mL (≈ 42.3 µM), 35.1 µg/mL (≈ 84.9 µM) and 0.0135 µM.
In the case of `NS(=O)(=O)c1ccc(N2C(=O)CSC2c2cccc(Br)c2)cc1` (stereo not given), the results for the IC50 in the data set on COLO 205 [1], in the data set on MDA-MB-231 and in the data set on DU-145 were 16.9 µg/mL (≈ 40.9 µM), 12.4 µg/mL (≈ 30 µM) and 30.1 µg/mL (≈ 72.9 µM), respectively. Affinity on Carbonic anhydrase 9 was put at a Ki of 0.0194 µM.
Consider `NS(=O)(=O)c1ccc(N2C(=O)CSC2c2ccccc2Cl)cc1` (stereo not given), for which the values for the IC50 in the data set on COLO 205 [1], with MDA-MB-231 and in the data set with DU-145 were 19.5 µg/mL (≈ 52.9 µM), 13.6 µg/mL (≈ 36.8 µM) and 33.3 µg/mL (≈ 90.2 µM), respectively. On Carbonic anhydrase 9, this compound yielded a Ki of 0.0077 µM.
